The record followed here is ChEMBL document CHEMBL1152495, “Synthesis and antimicrobial studies of novel methylene bridged benzisoxazolyl imidazo[2,1-b][1,3,4]thiadiazole derivatives” (2009).

Converted amounts (≈) assume the structure as drawn.

The first experiment deals with Staphylococcus aureus. In words: Antibacterial activity against Staphylococcus aureus ATCC 25923 at 100 ug/ml after 24 hrs by agar well diffusion method. Format: functional. Conditions: ATCC 25923, 24 h, read-out: IZ. An outline of the steps: (§1)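 Agar well diffusion on Mueller Hinton agar (20 mL per dish), seeded homogeneously with liquid bacterial culture by spread plating. Samples loaded directly into wells, dimethylformamide as solvent control, ampicillin as reference drug. Plates incubated at 37 °C for 24 h. All determinations done in triplicate.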
`O=[N+]([O-])c1ccc(-c2cn3nc(Cc4noc5ccccc45)sc3n2)cc1`: the zone of inhibition at 100 µg/mL was determined as 14 mm.
As to `N#CSc1c(-c2ccc([N+](=O)[O-])cc2)nc2sc(Cc3noc4ccccc34)nn12`, the zone of inhibition at 100 µg/mL is 9 mm.
Still for that read-out and setting: to `Brc1ccc(-c2nc3sc(Cc4noc5ccccc45)nn3c2Br)cc1` belongs 13 mm; to `Clc1ccc(-c2nc3sc(Cc4noc5ccccc45)nn3c2Br)cc1`, 17 mm; to `Brc1ccc(-c2cn3nc(Cc4noc5ccccc45)sc3n2)cc1`, 15 mm.

Another experiment relates to Bacillus subtilis. In words: Antibacterial activity against Bacillus subtilis ATCC 6633 at 100 ug/ml after 24 hrs by agar well diffusion method. To be noted: ATCC 6633, 24 h, read-out: IZ. Format: functional. An outline of the steps: as §1
On to `O=[N+]([O-])c1ccc(-c2cn3nc(Cc4noc5ccccc45)sc3n2)cc1`, for which the zone of inhibition at 100 µg/mL was 11 mm.
Take `N#CSc1c(-c2ccc([N+](=O)[O-])cc2)nc2sc(Cc3noc4ccccc34)nn12`: the zone of inhibition at 100 µg/mL was 8 mm.
On the same count and under the same terms, to `Brc1ccc(-c2nc3sc(Cc4noc5ccccc45)nn3c2Br)cc1` belongs 12 mm.
Consider `Clc1ccc(-c2nc3sc(Cc4noc5ccccc45)nn3c2Br)cc1`, for which the zone of inhibition at 100 µg/mL stood at 18 mm.
On the same count and under the same terms, in the case of `Brc1ccc(-c2cn3nc(Cc4noc5ccccc45)sc3n2)cc1` it was 18 mm.

In a further experiment the test system is Escherichia coli. Put plainly: Antibacterial activity against Escherichia coli ATCC 35218 at 100 ug/ml after 24 hrs by agar well diffusion method. It is filed as functional. Conditions: ATCC 35218, 24 h, read-out: IZ. An outline of the steps:
as §1
Turning to `O=[N+]([O-])c1ccc(-c2cn3nc(Cc4noc5ccccc45)sc3n2)cc1`, the zone of inhibition at 100 µg/mL is 13 mm.
Still for that read-out and setting: to `N#CSc1c(-c2ccc([N+](=O)[O-])cc2)nc2sc(Cc3noc4ccccc34)nn12` belongs 7 mm.
On the same count and under the same terms, to `Brc1ccc(-c2nc3sc(Cc4noc5ccccc45)nn3c2Br)cc1` belongs 14 mm.
The same measure, in the same setting: to `Clc1ccc(-c2nc3sc(Cc4noc5ccccc45)nn3c2Br)cc1` belongs 15 mm.
With `Brc1ccc(-c2cn3nc(Cc4noc5ccccc45)sc3n2)cc1`, the zone of inhibition at 100 µg/mL came out at 20 mm.

Another experiment has as its system Pseudomonas aeruginosa. In words: Antibacterial activity against Pseudomonas aeruginosa ATCC 10145 at 100 ug/ml after 24 hrs by agar well diffusion method. Format: functional. Conditions: ATCC 10145, 24 h, read-out: IZ. An outline of the steps:
as §1
In the case of `O=[N+]([O-])c1ccc(-c2cn3nc(Cc4noc5ccccc45)sc3n2)cc1`, the zone of inhibition at 100 µg/mL worked out at 8 mm.
Same read-out and setting: in the case of `N#CSc1c(-c2ccc([N+](=O)[O-])cc2)nc2sc(Cc3noc4ccccc34)nn12` it was 10 mm; in that of `Brc1ccc(-c2nc3sc(Cc4noc5ccccc45)nn3c2Br)cc1`, 16 mm.
For the molecule `Clc1ccc(-c2nc3sc(Cc4noc5ccccc45)nn3c2Br)cc1`, the zone of inhibition at 100 µg/mL came to 12 mm.
Regarding `Brc1ccc(-c2cn3nc(Cc4noc5ccccc45)sc3n2)cc1`, the zone of inhibition at 100 µg/mL was determined as 14 mm.

The next experiment has as its system Candida albicans. In words: Antifungal activity against Candida albicans at 100 ug/ml after 72 hrs by agar well diffusion method. To be noted: read-out: IZ. Format: functional. An outline of the steps:
(§2)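 Fungi grown on Potato Dextrose Agar (20 mL per dish), seeded homogeneously with liquid culture by spread plating. Samples loaded directly into agar wells, with dimethylformamide as solvent control and clotrimazole as reference drug. Plates incubated at 25 °C for 72 h, triplicate determinations.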
Turning to `O=[N+]([O-])c1ccc(-c2cn3nc(Cc4noc5ccccc45)sc3n2)cc1`, the zone of inhibition at 100 µg/mL turned out to be 10 mm.
Same read-out and setting: in the case of `N#CSc1c(-c2ccc([N+](=O)[O-])cc2)nc2sc(Cc3noc4ccccc34)nn12` it was 11 mm; in that of `Brc1ccc(-c2nc3sc(Cc4noc5ccccc45)nn3c2Br)cc1`, 16 mm.
Same read-out and setting: to `Clc1ccc(-c2nc3sc(Cc4noc5ccccc45)nn3c2Br)cc1` belongs 15 mm; to `Brc1ccc(-c2cn3nc(Cc4noc5ccccc45)sc3n2)cc1`, 22 mm.

The subject of another experiment is Aspergillus fumigatus. In words: Antifungal activity against Aspergillus fumigatus at 100 ug/ml after 72 hrs by agar well diffusion method. Format: functional. Conditions: read-out: IZ. An outline of the steps:
as §2
Turning to `O=[N+]([O-])c1ccc(-c2cn3nc(Cc4noc5ccccc45)sc3n2)cc1`, the zone of inhibition at 100 µg/mL was found to be 11 mm.
The same measure, in the same setting: to `N#CSc1c(-c2ccc([N+](=O)[O-])cc2)nc2sc(Cc3noc4ccccc34)nn12` belongs 9 mm; to `Brc1ccc(-c2nc3sc(Cc4noc5ccccc45)nn3c2Br)cc1`, 16 mm.
Same read-out and setting: to `Clc1ccc(-c2nc3sc(Cc4noc5ccccc45)nn3c2Br)cc1` belongs 10 mm; to `Brc1ccc(-c2cn3nc(Cc4noc5ccccc45)sc3n2)cc1`, 13 mm.

The test system of a further experiment is Staphylococcus aureus. In words: Antibacterial activity against Staphylococcus aureus ATCC 25923 after 24 hrs by agar well diffusion method. Format: functional. To be noted: ATCC 25923, 24 h. An outline of the steps:
as §1
`O=[N+]([O-])c1ccc(-c2cn3nc(Cc4noc5ccccc45)sc3n2)cc1` had an MIC of 1.5 µg/mL (≈ 3.97 µM).
The same measure, in the same setting: to `N#CSc1c(-c2ccc([N+](=O)[O-])cc2)nc2sc(Cc3noc4ccccc34)nn12` belongs 2 µg/mL (≈ 4.6 µM); to `Brc1ccc(-c2nc3sc(Cc4noc5ccccc45)nn3c2Br)cc1`, 2 µg/mL (≈ 4.08 µM).
`Clc1ccc(-c2nc3sc(Cc4noc5ccccc45)nn3c2Br)cc1` had an MIC of 1.5 µg/mL (≈ 3.37 µM).
In the case of `Brc1ccc(-c2cn3nc(Cc4noc5ccccc45)sc3n2)cc1`, the MIC was determined as 2.5 µg/mL (≈ 6.08 µM).

Another experiment deals with Bacillus subtilis. Put plainly: Antibacterial activity against Bacillus subtilis ATCC 6633 after 24 hrs by agar well diffusion method. Format: functional. To be noted: ATCC 6633, 24 h. An outline of the steps:
as §1
Turning to `O=[N+]([O-])c1ccc(-c2cn3nc(Cc4noc5ccccc45)sc3n2)cc1`, the MIC is 2.5 µg/mL (≈ 6.62 µM).
The molecule `N#CSc1c(-c2ccc([N+](=O)[O-])cc2)nc2sc(Cc3noc4ccccc34)nn12` came in with an MIC of 2.5 µg/mL (≈ 5.75 µM).
With `Brc1ccc(-c2nc3sc(Cc4noc5ccccc45)nn3c2Br)cc1`, the minimum inhibitory concentration (MIC) stood at 2.5 µg/mL (≈ 5.1 µM).
On the same count and under the same terms, in the case of `Clc1ccc(-c2nc3sc(Cc4noc5ccccc45)nn3c2Br)cc1` it was 0.5 µg/mL (≈ 1.12 µM); in that of `Brc1ccc(-c2cn3nc(Cc4noc5ccccc45)sc3n2)cc1`, 0.5 µg/mL (≈ 1.22 µM).

For another experiment, the system named is Escherichia coli. In words: Antibacterial activity against Escherichia coli ATCC 35218 after 24 hrs by agar well diffusion method. It is filed as functional. Conditions: ATCC 35218, 24 h. An outline of the steps: as §1
On to `O=[N+]([O-])c1ccc(-c2cn3nc(Cc4noc5ccccc45)sc3n2)cc1`, for which the MIC is 3 µg/mL (≈ 7.95 µM).
Still for that read-out and setting: in the case of `N#CSc1c(-c2ccc([N+](=O)[O-])cc2)nc2sc(Cc3noc4ccccc34)nn12` it was 4 µg/mL (≈ 9.21 µM); in that of `Brc1ccc(-c2nc3sc(Cc4noc5ccccc45)nn3c2Br)cc1`, 2 µg/mL (≈ 4.08 µM).
`Clc1ccc(-c2nc3sc(Cc4noc5ccccc45)nn3c2Br)cc1` had an MIC of 2 µg/mL (≈ 4.49 µM).
On the same count and under the same terms, to `Brc1ccc(-c2cn3nc(Cc4noc5ccccc45)sc3n2)cc1` belongs 1 µg/mL (≈ 2.43 µM).

The test system of a further experiment is Pseudomonas aeruginosa. Put plainly: Antibacterial activity against Pseudomonas aeruginosa ATCC 10145 after 24 hrs by agar well diffusion method. Format: functional. Conditions: ATCC 10145, 24 h. The method in brief:
as §1
`O=[N+]([O-])c1ccc(-c2cn3nc(Cc4noc5ccccc45)sc3n2)cc1` registered an MIC of 3.5 µg/mL (≈ 9.27 µM).
The same measure, in the same setting: in the case of `N#CSc1c(-c2ccc([N+](=O)[O-])cc2)nc2sc(Cc3noc4ccccc34)nn12` it was 3 µg/mL (≈ 6.91 µM).
The same measure, in the same setting: in the case of `Brc1ccc(-c2nc3sc(Cc4noc5ccccc45)nn3c2Br)cc1` it was 2 µg/mL (≈ 4.08 µM).
The same measure, in the same setting: to `Clc1ccc(-c2nc3sc(Cc4noc5ccccc45)nn3c2Br)cc1` belongs 2.5 µg/mL (≈ 5.61 µM); to `Brc1ccc(-c2cn3nc(Cc4noc5ccccc45)sc3n2)cc1`, 2.5 µg/mL (≈ 6.08 µM).

In the next experiment the test system is Candida albicans. In words: Antifungal activity against Candida albicans after 72 hrs by agar well diffusion method. It is filed as functional.
Settings: not given
The method in brief: as §2
For `O=[N+]([O-])c1ccc(-c2cn3nc(Cc4noc5ccccc45)sc3n2)cc1`, the MIC came to 3.5 µg/mL (≈ 9.27 µM).
On the same count and under the same terms, in the case of `N#CSc1c(-c2ccc([N+](=O)[O-])cc2)nc2sc(Cc3noc4ccccc34)nn12` it was 3.5 µg/mL (≈ 8.06 µM); in that of `Brc1ccc(-c2nc3sc(Cc4noc5ccccc45)nn3c2Br)cc1`, 2.5 µg/mL (≈ 5.1 µM).
Regarding `Clc1ccc(-c2nc3sc(Cc4noc5ccccc45)nn3c2Br)cc1`, the MIC was found to be 3 µg/mL (≈ 6.73 µM).
Still for that read-out and setting: to `Brc1ccc(-c2cn3nc(Cc4noc5ccccc45)sc3n2)cc1` belongs 2 µg/mL (≈ 4.86 µM).

The subject of a further experiment is Aspergillus fumigatus. Put plainly: Antifungal activity against Aspergillus fumigatus after 72 hrs by agar well diffusion method.
Settings: not given
Format: functional. An outline of the steps:
as §2
Take `O=[N+]([O-])c1ccc(-c2cn3nc(Cc4noc5ccccc45)sc3n2)cc1`: the MIC is 4 µg/mL (≈ 10.6 µM).
Same read-out and setting: in the case of `N#CSc1c(-c2ccc([N+](=O)[O-])cc2)nc2sc(Cc3noc4ccccc34)nn12` it was 3.5 µg/mL (≈ 8.06 µM).
The same measure, in the same setting: in the case of `Brc1ccc(-c2nc3sc(Cc4noc5ccccc45)nn3c2Br)cc1` it was 2.5 µg/mL (≈ 5.1 µM); in that of `Clc1ccc(-c2nc3sc(Cc4noc5ccccc45)nn3c2Br)cc1`, 4 µg/mL (≈ 8.97 µM); in that of `Brc1ccc(-c2cn3nc(Cc4noc5ccccc45)sc3n2)cc1`, 3.5 µg/mL (≈ 8.51 µM).
